# Source: ChEMBL document CHEMBL3813631, “Design, synthesis, and pharmacological evaluation of JDTic analogs to examine the significance of replacement of the 3-hydroxyphenyl group with pyridine or thiophene bioisosteres” (Bioorg Med Chem, 2016)
# The source made the active and inactive calls. The calls are words filed in the database; no cut-off is given here.
# Key:
# [1] = target: Mu-type opioid receptor (Homo sapiens) (UniProt P35372); assay: Intrinsic activity at human mu opioid receptor expressed in CHO cell membrane assessed as increase in [35S]GTPgammaS binding at 10 uM after 1 hr by scintillation counting method; assay type: functional, cell membranes
# Mu-type opioid receptor (Homo sapiens), sequence (P35372 whole entry): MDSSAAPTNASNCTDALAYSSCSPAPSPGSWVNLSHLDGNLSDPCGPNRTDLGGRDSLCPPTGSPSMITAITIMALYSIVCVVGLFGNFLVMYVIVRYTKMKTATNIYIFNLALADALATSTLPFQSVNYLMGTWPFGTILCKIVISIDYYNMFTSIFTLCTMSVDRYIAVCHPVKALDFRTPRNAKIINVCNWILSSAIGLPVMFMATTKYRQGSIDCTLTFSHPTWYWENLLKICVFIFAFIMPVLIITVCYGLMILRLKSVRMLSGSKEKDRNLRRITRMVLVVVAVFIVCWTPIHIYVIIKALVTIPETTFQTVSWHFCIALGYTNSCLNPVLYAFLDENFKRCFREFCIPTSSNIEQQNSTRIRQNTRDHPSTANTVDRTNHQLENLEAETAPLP
# [2] = target: Delta-type opioid receptor (Homo sapiens) (UniProt P41143); assay: Intrinsic activity at human delta opioid receptor expressed in CHO cell membrane assessed as increase in [35S]GTPgammaS binding at 10 uM after 1 hr by scintillation counting method; assay type: functional, cell membranes
# Delta-type opioid receptor (Homo sapiens), sequence (P41143 whole entry): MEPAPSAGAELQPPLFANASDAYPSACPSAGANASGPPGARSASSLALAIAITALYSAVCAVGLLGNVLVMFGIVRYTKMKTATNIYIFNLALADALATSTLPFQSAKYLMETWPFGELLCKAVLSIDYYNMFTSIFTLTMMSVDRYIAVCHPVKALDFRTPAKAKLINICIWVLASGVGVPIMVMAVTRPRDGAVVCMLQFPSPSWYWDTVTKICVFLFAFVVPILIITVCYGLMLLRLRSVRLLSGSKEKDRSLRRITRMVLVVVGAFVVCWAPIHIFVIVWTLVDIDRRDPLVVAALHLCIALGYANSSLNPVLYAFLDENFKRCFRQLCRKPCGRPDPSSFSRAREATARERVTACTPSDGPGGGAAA
# [3] = target: Kappa-type opioid receptor (Homo sapiens) (UniProt P41145); assay: Antagonist activity at human kappa opioid receptor expressed in CHO cell membrane assessed as inhibition of U69,593-induced [35S]GTPgammaS binding after 1 hr by scintillation counting method; assay type: functional, cell membranes
# Kappa-type opioid receptor (Homo sapiens), sequence (P41145 whole entry): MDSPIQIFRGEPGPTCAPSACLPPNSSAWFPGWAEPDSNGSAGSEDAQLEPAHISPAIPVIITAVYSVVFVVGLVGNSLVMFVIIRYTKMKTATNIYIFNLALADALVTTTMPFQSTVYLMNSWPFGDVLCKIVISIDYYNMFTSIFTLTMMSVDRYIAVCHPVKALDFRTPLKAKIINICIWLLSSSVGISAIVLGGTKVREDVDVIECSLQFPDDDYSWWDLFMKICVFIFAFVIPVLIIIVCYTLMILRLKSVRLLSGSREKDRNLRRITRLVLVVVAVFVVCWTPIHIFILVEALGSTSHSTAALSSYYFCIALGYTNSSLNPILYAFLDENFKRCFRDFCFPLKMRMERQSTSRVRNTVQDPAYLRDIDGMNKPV
# Outline: (§1)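 Antagonist Ke values were obtained from [35S]GTPγS binding at each opioid receptor. Each value is the mean ± SEM of at least three independent experiments, and each experiment was run in duplicate.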
# CHO [4] = assay: Selectivity ratio of Ke for human delta opioid receptor expressed in CHO cell membrane to Ke for human kappa opioid receptor expressed in CHO cell membrane; assay type: cell-based
# CHO [5] = assay: Selectivity ratio of Ke for human mu opioid receptor expressed in CHO cell membrane to Ke for human kappa opioid receptor expressed in CHO cell membrane; assay type: cell-based
# [6] = target: Kappa-type opioid receptor (Homo sapiens) (UniProt P41145); assay: Intrinsic activity at human kappa opioid receptor expressed in CHO cell membrane assessed as increase in [35S]GTPgammaS binding at 10 uM after 1 hr by scintillation counting method; assay type: functional, cell membranes
# [7] = target: Mu-type opioid receptor (Homo sapiens) (UniProt P35372); assay: Antagonist activity at human mu opioid receptor expressed in CHO cell membrane assessed as inhibition of DAMGO-induced [35S]GTPgammaS binding after 1 hr by scintillation counting method; assay type: functional, cell membranes; outline: as §1
# [8] = target: Delta-type opioid receptor (Homo sapiens) (UniProt P41143); assay: Antagonist activity at human delta opioid receptor expressed in CHO cell membrane assessed as inhibition of DPDPE-induced [35S]GTPgammaS binding after 1 hr by scintillation counting method; assay type: functional, cell membranes; outline: as §1
Intrinsic activity [1],Intrinsic activity [2],Ke [3] [nM],Intrinsic activity [6],Ke [7] [nM],Ke [8] [nM],SMILES,Ratio Ke (CHO [4]),Ratio Ke (CHO [5])
inactive,inactive,0.51,inactive,–,–,CC(C)[C@@H](CN1CCC(c2cccnc2)CC1)NC(=O)[C@H]1Cc2ccc(O)cc2CN1,2240,89
–,–,–,–,–,–,CC(C)[C@@H](CN1CCC(c2ccccc2)CC1)NC(=O)[C@H]1Cc2ccc(O)cc2CN1,5510,77
inactive,inactive,0.12,inactive,3.93,118,CC(C)[C@@H](CN1CCC(c2ccsc2)CC1)NC(=O)[C@H]1Cc2ccc(O)cc2CN1,983,33
inactive,inactive,0.43,inactive,–,–,CC(C)[C@@H](CN1CCC(c2ccccn2)CC1)NC(=O)[C@H]1Cc2ccc(O)cc2CN1,1370,33
inactive,inactive,0.51,inactive,–,–,CC(C)[C@@H](CN1CCC(c2ccncc2)CC1)NC(=O)[C@H]1Cc2ccc(O)cc2CN1,1350,112

SMILES,Intrinsic activity [1],Intrinsic activity [2],Ke [3] [nM],Intrinsic activity [6],Ke [7] [nM],Ke [8] [nM],Ratio Ke (CHO [4]),Ratio Ke (CHO [5])
CC(C)[C@@H](CN1CCC(C)(c2cccnc2)CC1)NC(=O)[C@H]1Cc2ccc(O)cc2CN1,inactive,inactive,0.18,inactive,–,–,> 16700,273
CC(C)[C@@H](CN1CCC(C)(c2ccncc2)CC1)NC(=O)[C@H]1Cc2ccc(O)cc2CN1,inactive,inactive,1.75,inactive,–,–,1430,88
